In experiment [1] the target is T1, Epidermal growth factor receptor (Homo sapiens, UniProt P00533). In words: Inhibitory concentration compound against EFGR tyrosine kinase obtained from plasma membrane vesicles from cultured A431 cells. It is filed as cell-free, A-431.
The target of experiment [2] is T1, Epidermal growth factor receptor. Briefly: Inhibition of EFGR tyrosine kinase from A431 cells. The format is cell-based. The note with it: A-431. The method, boiled down:
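Enzyme source was the native EGFR complex in plasma membrane vesicles shed from cultured A431 epidermoid carcinoma cells. Kinase activity was measured as ³²P incorporation from added [γ-³²P]ATP into a 6:3:1 random copolymer of glutamate, alanine and tyrosine.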

A short description of experiment [3]: Inhibition of v-src from baculovirus culture. The method in brief: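 pp60v-src from v-src baculovirus-infected insect cells, bound via monoclonal antibody to 0.65 μm latex beads. Activity was measured as ³²P incorporation from [γ-³²P]ATP into poly[(glu)4(tyr)1] substrate.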
Experiment [4] is described as follows: Inhibitory concentration of the against pp60v-src tyrosine kinase obtained from v-src baculovirus-infected insect cells.

A word on the IC50: it is the midpoint of a concentration-inhibition curve.

T1 sequence (P00533 whole entry): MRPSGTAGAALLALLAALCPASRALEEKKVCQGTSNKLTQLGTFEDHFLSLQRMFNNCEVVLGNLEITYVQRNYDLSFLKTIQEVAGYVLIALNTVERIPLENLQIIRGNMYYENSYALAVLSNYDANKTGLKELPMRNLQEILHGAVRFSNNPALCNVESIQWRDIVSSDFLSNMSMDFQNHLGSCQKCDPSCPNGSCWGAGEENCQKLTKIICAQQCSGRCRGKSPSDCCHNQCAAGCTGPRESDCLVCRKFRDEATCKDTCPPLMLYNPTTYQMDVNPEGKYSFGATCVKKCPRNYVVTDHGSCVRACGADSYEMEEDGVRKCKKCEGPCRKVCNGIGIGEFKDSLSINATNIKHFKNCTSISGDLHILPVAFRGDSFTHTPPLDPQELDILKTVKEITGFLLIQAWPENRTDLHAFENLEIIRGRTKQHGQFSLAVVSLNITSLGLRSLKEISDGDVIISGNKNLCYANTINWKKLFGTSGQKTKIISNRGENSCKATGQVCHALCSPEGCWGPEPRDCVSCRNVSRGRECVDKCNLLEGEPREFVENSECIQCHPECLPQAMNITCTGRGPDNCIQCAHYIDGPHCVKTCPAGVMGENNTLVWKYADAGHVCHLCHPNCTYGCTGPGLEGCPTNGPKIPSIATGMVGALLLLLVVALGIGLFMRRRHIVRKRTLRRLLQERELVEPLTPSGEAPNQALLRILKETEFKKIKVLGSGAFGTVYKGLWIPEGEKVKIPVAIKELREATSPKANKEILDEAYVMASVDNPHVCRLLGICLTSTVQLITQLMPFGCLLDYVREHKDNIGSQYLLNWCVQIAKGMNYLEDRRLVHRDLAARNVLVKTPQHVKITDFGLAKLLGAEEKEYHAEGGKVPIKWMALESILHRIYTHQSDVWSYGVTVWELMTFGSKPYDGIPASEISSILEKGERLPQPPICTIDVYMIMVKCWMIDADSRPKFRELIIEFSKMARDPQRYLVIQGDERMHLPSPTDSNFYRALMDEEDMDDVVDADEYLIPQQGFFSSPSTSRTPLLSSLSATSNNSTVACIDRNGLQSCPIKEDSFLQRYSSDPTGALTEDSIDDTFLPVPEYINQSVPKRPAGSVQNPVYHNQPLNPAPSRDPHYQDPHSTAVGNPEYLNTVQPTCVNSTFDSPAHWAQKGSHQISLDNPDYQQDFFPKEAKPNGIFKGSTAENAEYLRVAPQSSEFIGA

`CN(C(=O)c1c(SSc2c(C(=O)N(C)c3ccccc3)c3ccccc3n2C)n(C)c2ccccc12)c1ccccc1` yielded a half-inhibitory concentration (IC50) in experiment [1] greater than 100 µM.
The compound `Cn1c(SSc2c(C(=O)Nc3cccnc3)c3ccccc3n2C)c(C(=O)Nc2cccnc2)c2ccccc21` displayed an IC50 in experiment [1] greater than 100 µM.
In turn, `COC(=O)c1ccc(C(=O)C2C(=S)N(C)c3ccccc32)cc1` (configuration not stated) yielded an FC50 in experiment [2] greater than 100 µM.
Regarding `CNC(=O)c1c(SSc2c(C(=O)NC)c3ccccc3n2C)n(C)c2ccccc12`, the IC50 in experiment [1] stood at 1.8 µM.
Still for that read-out and setting: the result for `COC(=O)c1cccc(NC(=O)c2c(SSc3c(C(=O)Nc4cccc(C(=O)OC)c4)c4ccccc4n3C)n(C)c3ccccc23)c1` reads greater than 100 µM; that for `O=C(NCc1ccccc1)c1c(SSc2[nH]c3ccccc3c2C(=O)NCc2ccccc2)[nH]c2ccccc12`, 15 µM.
On the same count and under the same terms, the result for `Cn1c(SSc2c(C(=O)Nc3cccs3)c3ccccc3n2C)c(C(=O)Nc2cccs2)c2ccccc21` reads greater than 100 µM; that for `Cn1c(SSc2c(C(=O)Nc3ccncc3)c3ccccc3n2C)c(C(=O)Nc2ccncc2)c2ccccc21`, greater than 100 µM.
With `CN(C)CCCn1c(SSc2c(C(=O)Nc3ccccc3)c3ccccc3n2CCCN(C)C)c(C(=O)Nc2ccccc2)c2ccccc21`, it took 5.6 µM to reach half-maximal inhibition in experiment [3] (IC50). The compound further registered an FC50 in experiment [2] of 26 µM.
For the compound `CC(=O)C1C(=S)N(C)c2ccccc21` (configuration not stated), the IC50 in experiment [3] is greater than 50 µM. This compound yielded an FC50 in experiment [2] greater than 100 µM.
In experiment [1], `Cn1c(SSc2c(C(=O)c3ccco3)c3ccccc3n2C)c(C(=O)c2ccco2)c2ccccc21` showed an IC50 of 7.7 µM.
The same measure, in the same setting: the result for `CCn1c(SSc2c(C(=O)Nc3ccccc3)c3ccccc3n2CC)c(C(=O)Nc2ccccc2)c2ccccc21` reads greater than 100 µM.
For `CN1C(=S)C(C(=O)c2ccccc2)c2ccccc21` (configuration not stated), the FC50 in experiment [2] is greater than 100 µM.
In experiment [1], `Cn1c(SSc2c(C(=O)NCc3ccccc3)c3ccccc3n2C)c(C(=O)NCc2ccccc2)c2ccccc21` registered a concentration for half-maximal inhibition (IC50) of 1.7 µM.
With `Cn1c(SSc2c(C(=O)Nc3ccccc3)c3ccccc3n2C)c(C(=O)Nc2ccccc2)c2ccccc21`, the results for the 50% inhibitory concentration (IC50) in experiment [1] and in experiment [4] were 10.9 µM and 3.2 µM, respectively.
Take `Cn1c(SSc2c(C(=O)c3ccccc3)c3ccccc3n2C)c(C(=O)c2ccccc2)c2ccccc21`: the IC50 in experiment [1] was greater than 100 µM.
Compound `CNC(=O)c1c(SSc2[nH]c3ccccc3c2C(=O)NC)[nH]c2ccccc12` displayed an IC50 in experiment [1] of 6.1 µM.
The same measure, in the same setting: the result for `O=C(Nc1ccccc1)c1c(SSc2[nH]c3ccccc3c2C(=O)Nc2ccccc2)[nH]c2ccccc12` reads 100 µM; that for `Cn1c(SSc2c(C(=O)Nc3ccccn3)c3ccccc3n2C)c(C(=O)Nc2ccccn2)c2ccccc21`, 47 µM.
Still for that read-out and setting: the result for `NC(Cc1c(SSc2[nH]c3ccccc3c2CC(N)C(=O)NCc2ccccc2)[nH]c2ccccc12)C(=O)NCc1ccccc1` (configuration not stated) reads 3.3 µM.
In experiment [1], `CN(C)CCNC(=O)c1c(SSc2c(C(=O)NCCN(C)C)c3ccccc3n2C)n(C)c2ccccc12` registered an IC50 of 17.5 µM.
Still for that read-out and setting: with `Cc1c(SSc2c(C)c3ccccc3n2C)n(C)c2ccccc12` the figure was greater than 100 µM.
Compound `COC(=O)c1ccc(NC(=O)c2c(SSc3c(C(=O)Nc4ccc(C(=O)OC)cc4)c4ccccc4n3C)n(C)c3ccccc23)cc1` yielded an IC50 in experiment [1] greater than 100 µM.
For `Cn1c(SSc2c(C(=O)Nc3ccccc3)c3cc(C(F)(F)F)ccc3n2C)c(C(=O)Nc2ccccc2)c2cc(C(F)(F)F)ccc21`, in experiment [4], half-maximal inhibition (IC50) required 5.8 µM.
In experiment [3], `CC1C(=S)N(C)c2ccccc21` (configuration not stated) gave a half-maximal inhibitory concentration (IC50) greater than 100 µM. In experiment [2], the FC50 is greater than 100 µM.
Regarding `c1ccc(-c2c(SSc3[nH]c4ccccc4c3-c3ccccc3)[nH]c3ccccc23)cc1`, in experiment [1], 100 µM corresponded to half-maximal inhibition (IC50).
With `Cc1ccc(S(=O)(=O)c2c(SSc3[nH]c4ccccc4c3S(=O)(=O)c3ccc(C)cc3)[nH]c3ccccc23)cc1`, the 50% inhibitory concentration (IC50) in experiment [1] came out at 28.7 µM.
Regarding `COC(=O)c1ccccc1NC(=O)c1c(SSc2c(C(=O)Nc3ccccc3C(=O)OC)c3ccccc3n2C)n(C)c2ccccc12`, in experiment [1], the 50% inhibitory concentration (IC50) was greater than 100 µM.
`CN1C(=S)C(C(=O)c2ccco2)c2ccccc21` (configuration not stated) yielded an IC50 in experiment [3] of 10.8 µM. In experiment [2], this compound registered an FC50 greater than 100 µM.
Consider `CN1C(=S)C(C(=O)Nc2ccccc2)c2ccccc21` (configuration not stated), for which, in experiment [3], 10 µM corresponded to half-maximal inhibition (IC50). The compound also returned an FC50 in experiment [2] of 1 µM.
With `CN1C(=S)C(C(=O)c2ccc(C(=O)O)cc2)c2ccccc21` (configuration not stated), the FC50 in experiment [2] was 8.7 µM.

(Values after ChEMBL document CHEMBL1128344 (J Med Chem, 1995).)
